From article PMC4403237 (European journal of medicinal chemistry, 2014) come the findings set out here.

Data set [1] concerns Hep3B human hepatoma cell line. Nature of the data set: MTT cell viability assay, Hep3B. Particulars: 48 h, read-out: IC50 Hep3B. The format is cell-based. The essentials:
(§1)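 Logarithmically growing cells were used: HL-60 and NCI-H460 in RPMI-1640 with 10% FBS and L-glutamine; Hep3B in DMEM/F12 with 10% FBS; Detroit 551 in DMEM with 10% FBS and L-glutamine. Cells were exposed to a range of test compound concentrations or DMSO vehicle for 48 h at 37 °C, then incubated with MTT (1 mg/mL in PBS) for 2 h. Absorbance was read at 570 nm, corrected at 630 nm.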

The subject of data set [2] is NCI-H460 non-small cell lung cancer cell line. Nature of the data set: MTT cell viability assay, NCI-H460. Type of data set: cell-based. Particulars: Homo sapiens, NCI-H460, 48 h, read-out: IC50 NCI-H460. The essentials: as §1
Data set [3] deals with Detroit 551 human skin fibroblast cell line. The data set is described as follows: MTT cell viability assay, Detroit 551. The format is cell-based. Particulars: Detroit 551, 48 h, read-out: IC50 Detroit551. The essentials: as §1
In data set [4] the test system is HL-60 human leukemia cell line. The data set is described as follows: MTT cell viability assay, HL-60. Type of data set: cell-based. As to conditions: HL-60, 48 h, read-out: IC50 HL-60. The essentials: as §1
For data set [5], the system named is Hep3B cells. Nature of the data set: In vivo. The format is cell-based, human. Particulars: 1 μM, 24 h. The essentials: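 Hep3B cells were treated for 24 h with DMSO vehicle, 1 μM test compound, or 1 μM reference antimitotics. Cells were washed in ice-cold PBS and lysed 5 min at 37 °C in hypotonic buffer (20 mM Tris-HCl pH 6.8, MgCl2, EGTA, 0.5% IGEPAL, protease inhibitors), then spun 15,000 ×g for 10 min at 25 °C. Supernatant (soluble) and sonicated pellet (polymerized) fractions were western-blotted for α-tubulin, β-tubulin and β-actin.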

Data set [6] has as its system SW-620 colon cancer. The data set is described as follows: NCI-60 screen, SW-620. Type of data set: cell-based, human.
The subject of data set [7] is M14 melanoma. Nature of the data set: NCI-60 screen, M14. Type of data set: cell-based, human.
In data set [8] the test system is Hep3B cells. The data set is described as follows: Cell cycle distribution by flow cytometry in Hep3B cells. Particulars: 24 h. The format is cell-based, human. The essentials: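 Hep3B cells were treated for 24 h with DMSO vehicle, test compound at 0.1, 0.3, 1 or 3 μM, or 1 μM reference antimitotics (vinblastine, colchicine, paclitaxel). Cells were stained with propidium iodide and analysed by flow cytometry. Data are mean ± SEM of three independent experiments.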

The subject of data set [9] is Hep3B cells. Nature of the data set: Western blot of caspase and PARP cleavage in Hep3B cells. The format is cell-based, human. As to conditions: 48 h treatment.
In data set [10] the test system is NCI-H522 non-small cell lung cancer. Nature of the data set: NCI-60 screen, NCI-H522. Type of data set: cell-based, human. Particulars: NCI-522 non-small cell lung cancer.
Data set [11] concerns K562 leukemia. The data set is described as follows: NCI-60 screen, K562. Type of data set: cell-based, human.
For data set [12], the system named is NCI-60 human cancer cell line panel. Nature of the data set: NCI-60 human cancer cell line panel screen. Type of data set: cell-based. Particulars: NCI-60 panel mean.
Data set [13] has as its system SR leukemia. The data set is described as follows: NCI-60 screen, SR. Type of data set: cell-based, human.
For data set [14], the system named is MDA-MB-435 melanoma. Nature of the data set: NCI-60 screen, MDA-MB-435. Type of data set: cell-based, human.
The subject of data set [15] is Hep3B xenograft. The data set is described as follows: Hep3B xenograft nude mice model. The format is in vivo, Balb/c nude mice. The essentials: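 Male Balb/c nude mice (4–6 weeks, 18–20 g, SPF) received 2 × 10^6 Hep3B cells s.c. in the right flank. At tumor volume >100 mm3 (day 0), mice were grouped (n = 8). The water-soluble phosphate prodrug was given i.v. at 10, 20 or 40 mg/kg, five days/week for 3 weeks; doxorubicin i.v. served as reference. Tumor size (length × width² × 0.5) and body weight were recorded every 7 days to day 21; T/C was calculated.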

For the molecule `COc1cccc(-c2cc(=O)c3c(C)ccnc3[nH]2)c1` [6a, 2-(3-Methoxyphenyl)-5-methyl-1,8-naphthyridin-4(1H)-one], the IC50 in [1] is 130 nM; in data set [2], 180 nM; in [3], > 5000 nM; in data set [4] it was 30 nM.
For `COc1cccc(-c2cc(=O)c3cc(C)cnc3[nH]2)c1` [6b, 2-(3-Methoxyphenyl)-6-methyl-1,8-naphthyridin-4(1H)-one], in that order: 120 nM, 140 nM, > 2500 nM and 60 nM.
For `COc1cccc(-c2cc(=O)c3c(C)cc(C)nc3[nH]2)c1` [6c, 2-(3-Methoxyphenyl)-5,7-dimethyl-1,8-naphthyridin-4(1H)-one], in that order: 730 nM, 750 nM, > 50000 nM and 330 nM.
The corresponding values for `COc1cccc(-c2cc(=O)c3cc(Cl)cnc3[nH]2)c1` [6d, 6-Chloro-2-(3-methoxyphenyl)-1,8-naphthyridin-4(1H)-one] are 100 nM, 100 nM, > 50000 nM and 30 nM.
As to `COc1cccc(-c2cc(=O)c3cc(F)cnc3[nH]2)c1` [6e, 6-Fluoro-2-(3-methoxyphenyl)-1,8-naphthyridin-4(1H)-one], the half-maximal inhibitory concentration (IC50) in data set [1] was 200 nM; in [2] it was 240 nM; in data set [3] it was > 5000 nM; in data set [4] it was 70 nM.
The corresponding values for `COc1cnc2[nH]c(-c3cccc(F)c3)cc(=O)c2c1` [6g, 2-(3-Fluorophenyl)-6-methoxy-1,8-naphthyridin-4(1H)-one] are 20 nM, 50 nM, > 10000 nM and 20 nM.
The corresponding values for `COc1cnc2[nH]c(-c3cccc4ccccc34)cc(=O)c2c1` [6h, 6-Methoxy-2-(naphthalen-1-yl)-1,8-naphthyridin-4(1H)-one] are 50 nM, 850 nM, > 25000 nM and 40 nM.
On to `COc1cnc2[nH]c(-c3csc4ccccc34)cc(=O)c2c1` [6i, 2-(Benzo[b]thiophen-3-yl)-6-methoxy-1,8-naphthyridin-4(1H)-one], for which the IC50 in data set [1] was 90 nM; in data set [2] it was 160 nM; in data set [3], > 10000 nM; in data set [4] it was 40 nM.
On to `Cc1ccnc2[nH]c(-c3cccc(O)c3)cc(=O)c12` [7a, 2-(3-Hydroxyphenyl)-5-methyl-1,8-naphthyridin-4(1H)-one], for which the “tubulin content in cytoskeleton (polymerized) fraction” value in [5] is “decreased both α-tubulin and β-tubulin contents in the cytoskeleton fraction”. Besides, the logGI50 result in data set [6], in [7], in [10], in [11], in data set [13] and in [14] was “less than −7.00” in each case. For the same molecule, the “cell population at G2/M phase” value in data set [8] (0.1-3 μM) was “significant cell population accumulation at G2/M phase in a concentration-dependent manner”. Further, in [8], the sub-G1 phase population result is on record as “predominant increase in sub-G1 phase”. Besides, in [9], the “cleavage of caspases and PARP” value is “concentration-dependent increase in the cleavage of caspase-8, -9, -3, and PARP”. Besides, the half-maximal inhibitory concentration (IC50) was 170 nM in data set [1], 200 nM in data set [2], > 50000 nM in data set [3] and 30 nM in data set [4]. Besides, the “average logGI50 (MID)” value in data set [12] is −6.30.
On to `Cc1cnc2[nH]c(-c3cccc(O)c3)cc(=O)c2c1` [7b, 2-(3-Hydroxyphenyl)-6-methyl-1,8-naphthyridin-4(1H)-one], for which the IC50 in data set [1] is 440 nM; in data set [2], 450 nM; in data set [3] it was > 2500 nM; in [4] it was 80 nM.
As for `Cc1cc(C)c2c(=O)cc(-c3cccc(O)c3)[nH]c2n1` [7c, 2-(3-Hydroxyphenyl)-5,7-dimethyl-1,8-naphthyridin-4(1H)-one], the half-inhibitory concentration (IC50) in data set [1] was 680 nM; in data set [2] it was 1300 nM; in data set [3], > 100000 nM; in data set [4] it was 290 nM.
The corresponding values for `O=c1cc(-c2cccc(O)c2)[nH]c2ncc(Cl)cc12` [7d, 6-Chloro-2-(3-hydroxyphenyl)-1,8-naphthyridin-4(1H)-one] are 340 nM, 200 nM, > 100000 nM and 110 nM.
The corresponding values for `O=c1cc(-c2cccc(O)c2)[nH]c2ncc(F)cc12` [7e, 6-Fluoro-2-(3-hydroxyphenyl)-1,8-naphthyridin-4(1H)-one] are 380 nM, 700 nM, > 100000 nM and 140 nM.
`O=c1cc(-c2cccc(F)c2)[nH]c2nccc(O)c12` [7f, 2-(3-Fluorophenyl)-5-hydroxy-1,8-naphthyridin-4(1H)-one]: the IC50 in data set [1] is 1820 nM; in [2] it was 2480 nM; in [3], > 100000 nM; in data set [4], 820 nM.
For `O=c1cc(-c2cccc(F)c2)[nH]c2ncc(O)cc12` [7g, 2-(3-Fluorophenyl)-6-hydroxy-1,8-naphthyridin-4(1H)-one], the IC50 in data set [1] was 160 nM; in [2], 860 nM; in data set [3], > 100000 nM; in data set [4], 80 nM.
Consider `O=c1cc(-c2cccc3ccccc23)[nH]c2ncc(O)cc12` [7h, 6-Hydroxy-2-(naphthalen-1-yl)-1,8-naphthyridin-4(1H)-one], for which the IC50 in data set [1] is 460 nM; in [2], 1340 nM; in [3] it was > 100000 nM; in data set [4], 480 nM.
In the case of `O=c1cc(-c2csc3ccccc23)[nH]c2ncc(O)cc12` [7i, 2-(Benzo[b]thiophen-3-yl)-6-hydroxy-1,8-naphthyridin-4(1H)-one], the IC50 was determined as 1070 nM in [1], 390 nM in [2], 10000 nM in data set [3] and 570 nM in [4].
As for `CC(=O)O[C@H]1C(=O)[C@@]2(C)[C@H]([C@H](OC(=O)c3ccccc3)[C@]3(O)C[C@H](OC(=O)[C@H](O)[C@@H](NC(=O)c4ccccc4)c4ccccc4)C(C)=C1C3(C)C)[C@]1(OC(C)=O)CO[C@@H]1C[C@@H]2O` [Taxol, reference compound], the IC50 in data set [1] was 500 nM; in data set [2], 5 nM; in data set [4], 2 nM.
As to `Cc1ccnc2[nH]c(-c3cccc(OP(=O)(O)O)c3)cc(=O)c12` [compound 11, 3-(5-Methyl-4-oxo-1,4-dihydro-1,8-naphthyridin-2-yl)phenyl dihydrogen phosphate], the “Hep3B inhibitory activity compared with doxorubicin” value in [15] (i.v. 20 mg/kg) is “exceeded that of 5 mg/kg doxorubicin”. Moreover, the Hep3B tumor weight in data set [15] (i.v. 40 mg/kg) was 78.6 % of the control. In addition, the body weight changes result in [15] (i.v. 10, 20, 40 mg/kg, during antitumor evaluation) was “no significant body weight changes”. The “inhibition of Hep3B tumor growth” value in [15] (i.v. 10, 20 and 40 mg/kg/day, five days per week, three weeks) is “dose- and time-dependent inhibition of Hep3B tumor growth”.
